The experiment concerns the target Human thrombin (Homo sapiens, UniProt P00734). Briefly: Thrombin inhibitory assay with chromogenic substrate S-2238. The experiment is classed as biochemical. In a few lines: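 Human thrombin (2 U/mL working solution) premixed with test peptide at a range of concentrations. Chromogenic substrate S-2238 (1 mM solution) then added; blanks received buffer instead. All components were in 50 mM Tris-HCl, pH 7.5. Reaction ran 5 min at 37°C, with absorbance read at 375 nm. IC50 was taken as the peptide concentration giving 50% thrombin inhibition.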

Ends that are not written are not given here.

Substance FFQQSGG [FFQQSGG] yielded an IC50 of 2670 µM.

FVEIQAL [FVEIQAL]: 530 µM corresponded to half-maximal inhibition (IC50). In turn, SLVTKVS [SLVTKVS] had an IC50 of 4350 µM. FASRW [P5]: the IC50 was found to be 2.67 µM. EVVNQ [P2]: the IC50 was 4.35 µM. Substance AEGYA [P1] had an IC50 of 0.53 µM.

The record behind these values is PMC10783423 (Medicine, 2024).
